UHRF1 binding: UHRF1 methyl-DNA binding inhibition. Q96T88. UHRF1 binding to methylated oligo, TR-FRET. inhibition, % at 4.4 µM. actives 0.75% (n = 370,000). AID 687016; in the data active = inhibition above about 21%;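 also: UHRF1 SRA domain binding a hemimethylated CpG hairpin DNA probe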
MBD2 inh: MBD2-methylated oligo binding inhibition; Q9UBB5; TR-FRET, MBD2 binding to methylated oligonucleotide; inhibition, % at 4.4 µM; actives 0.31% (n = 370,000); in the data active = inhibition above about 13%
TDP2 absorb: TDP2 (human) inhibition, absorbance primary screen; O95551; recombinant TDP2, T5PNP hydrolysis, p-nitrophenol absorbance 415 nm; inhibition, % at 12.8 µM; actives 0.34% (n = 370,000);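 active = inhibition above the mean of all tested compounds plus 3 SD, set per campaign, cut at about 25% in these data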
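Material: recombinant human TDP2; quantity: TDP2 enzyme at 120 nM final; medium: Tris-HCl pH 7.5 with MgCl2; compound: single concentration, 12.8 µM nominal, with 1% DMSO; incubation: 2 h enzyme incubation at 37 °C; signal: epi absorbance; measure: percent inhibition; benchmarks: high control without enzyme, low control DMSO plus TDP2; repeats: singlicate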
ARFGAP1 inh: inhibitors of rat ARFGAP1; Q62848; Arfgap1-stimulated ARF1 GTP hydrolysis, GDP FP detection; inhibition, % at 16.5 µM; actives 0.26% (n = 360,000);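 active = inhibition above a per-plate limit, mean inhibition of low control wells plus 3 SD, cut at about 25% in these data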
Target sequence (Q62848 1-136 limits assumed): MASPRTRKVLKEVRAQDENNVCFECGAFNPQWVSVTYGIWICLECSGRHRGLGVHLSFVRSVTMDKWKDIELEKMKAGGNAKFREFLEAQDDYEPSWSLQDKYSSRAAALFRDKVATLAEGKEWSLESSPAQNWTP
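Material: truncated rat Arfgap1 GAP domain; Incubation: compound-enzyme preincubation 20 min, reaction 120 min, detection 60 min, 25 °C; Read-out: percent inhibition of Arfgap1-stimulated GTP hydrolysis; Technique: FP, GDP Alexa 633 tracer displaced from anti-GDP antibody, 620/688 nm; Controls: No-Arfgap1 wells (100%) versus DMSO full-reaction wells (0%); Replication: single well per compound.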
LEDGF integ inh: blocks HIV-1 LEDGF/p75-dependent DNA integration | TR-FRET IN-LEDGF/p75 DNA integration, Eu/Cy5 | inhibition, % at 3.7 µM | actives 0.64% (n = 370,000) | AID 743269;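 active = inhibition above the screen-wide mean plus 3 SD, cut at about 13% in these data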;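 also: signal is the Cy5 over europium emission ratio at 671 and 618 nm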
ASAP1 inh: inhibitors of human ASAP1 ArfGAP activity. Q9ULH1. ASAP1-stimulated ARF1 GTP hydrolysis, GDP FP detection. inhibition, % at 16.5 µM. actives 0.19% (n = 360,000); in the data active = inhibition above about 25%
Target sequence (Q9ULH1 325-724 limits assumed): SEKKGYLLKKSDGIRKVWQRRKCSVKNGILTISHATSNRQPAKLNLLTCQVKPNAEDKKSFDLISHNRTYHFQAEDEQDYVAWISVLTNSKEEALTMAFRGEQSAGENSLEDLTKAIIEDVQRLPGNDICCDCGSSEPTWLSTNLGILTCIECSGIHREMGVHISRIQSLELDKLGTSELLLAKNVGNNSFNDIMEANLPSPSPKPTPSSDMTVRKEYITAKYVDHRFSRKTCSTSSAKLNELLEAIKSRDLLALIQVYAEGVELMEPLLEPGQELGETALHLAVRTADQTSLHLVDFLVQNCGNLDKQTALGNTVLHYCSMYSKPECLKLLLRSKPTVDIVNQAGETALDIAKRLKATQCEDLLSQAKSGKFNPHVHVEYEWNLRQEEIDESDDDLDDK
Numbers stand for hits; i = inactive; nt = not tested or not shown. The list is not random: actives were taken first. Their share in the collection is about 2%.

SMILES	UHRF1 binding	MBD2 inh	TDP2 absorb	ARFGAP1 inh	LEDGF integ inh	ASAP1 inh
O=C1[C@H]2[C@@H](c3ccccc3)N[C@]3(CCCN(Cc4ccccc4)C3=O)[C@H]2C(=O)N1Cc1ccccc1	i	i	i	i	i	i
Cc1ccc(Cc2c(C(C)(C)C)nc3ccc(Br)cn23)cc1	23	i	i	i	i	i
Cc1cc(C)nc(N2CCC(C(=O)N(C)CCc3ccccn3)CC2)n1	i	i	i	nt	i	nt
COC(=O)N[C@@H]1C[C@H]2[C@@H]3CC[C@H]4C[C@@H](OC)CC[C@]4(C)[C@H]3CC[C@]12C	i	i	i	i	i	i
Oc1ccc2c(c1)C1CCCC1(N1CCOCC1)O2 (centres undefined)	i	i	i	i	31	i
O=C(COC(=O)c1c2c(nc3ccccc13)/C(=C\c1cccs1)CCC2)Nc1ccccc1	i	i	i	i	i	i
O=S(=O)(O)c1cc(O)c2ccc(Nc3ccccc3)cc2c1	64	36	i	i	32	i
O=C(NC1CCCC1)C1CCN(S(=O)(=O)c2ccc3[nH]c(=O)oc3c2)CC1	i	i	i	nt	i	nt
CCOC(=O)[C@@H](NC(=O)[C@@H]1CC=C[C@@H]2CCN(Cc3ccc(Cl)cc3)C(=O)[C@@H]21)C(C)C	i	i	i	nt	i	nt
CCN(CC(=O)NCc1ccc(F)cc1)C(=O)C(C)Oc1cccc(Cl)c1 (centres undefined)	23	i	i	i	i	i
CCN(CC)c1ccc(N=Cc2ccccc2[N+](=O)[O-])cc1	i	i	i	i	15	i
CCCCC1(C)OC(=O)C(=Cc2ccc(-c3ccc(Cl)c(C(=O)O)c3)o2)C(=O)O1 (centres undefined)	i	i	i	i	i	i
COc1ccccc1N1CCN(C(=O)COc2cc(C)cc(C)c2)CC1	28	i	i	i	i	i
COc1ccc(C2/C(=C(/O)c3ccc(C)cc3)C(=O)C(=O)N2CC2CCCO2)cc1OC (centres undefined)	22	i	i	i	i	i
CC(=O)c1ccc(OCc2cn(CC(=O)c3ccc(O)cc3)nn2)c(C)c1	23	i	i	i	i	i
COc1ccc(N2C(=O)[C@@H]3[C@H](C2=O)[C@H]2c4ccccc4C=CN2[C@@H]3C(=O)Nc2ccccc2)cc1	i	i	i	i	i	i
CC(OC(=O)Cn1[nH]c(=O)c2ccccc2c1=O)C(=O)Nc1ccc(F)cc1Cl (centres undefined)	50	i	i	i	i	i
CCO[C@@H]1OC(C(=O)O)=C[C@H](c2ccc(C(F)(F)F)cc2)[C@H]1CCCO	77.0	i	i	i	i	i
COC(=O)c1ccc(-c2ccc(/C=N/NC(=O)Cc3nnc(N)s3)o2)cc1	32.1	i	i	i	i	i
CCN(Cc1cn(CC2CCCCC2)nn1)S(=O)(=O)c1ccccc1Br	i	i	i	nt	i	nt
Cc1cnc(C(=O)OCC(=O)NC2CCCCCC2)cn1	22	i	i	i	i	i
C[C@H](O)[C@@H]1CN2CCc3c([nH]c4c(-c5ccccc5)cccc34)[C@@H]2C[C@@H]1N(C)C(=O)c1ccco1	i	i	i	nt	i	nt
O=C(CSc1nnc(-c2ccccc2)n1-c1ccc(Cl)cc1)c1ccccc1Br	i	i	i	nt	i	nt
C/C(=N\NC(=O)c1sccc1-n1cccc1)c1cccs1	41	i	i	i	i	i
NCC12CC3CC(C1)CC(c1ccc(Cl)cc1)(C3)C2	21	i	i	i	i	i
SMILES	UHRF1 binding	MBD2 inh	TDP2 absorb	ARFGAP1 inh	LEDGF integ inh	ASAP1 inh
CC(=O)Nc1ccc(S(=O)(=O)N2CCN(c3nc(NC4CCCC4)c4ccccc4n3)CC2)cc1	i	i	i	39.4	i	i
O=C(COc1c(Cl)cc(Cl)cc1Cl)N/N=C/c1ccc[nH]1	i	i	i	nt	i	nt
NC(CO)C(=O)NNCc1ccc(O)c(O)c1O (centres undefined)	i	i	i	i	43	i
COc1cccc(CNC(=O)CSc2nnc3c(n2)[nH]c2ccc(OC)cc23)c1	i	i	i	i	i	i
Cc1ccc(S(=O)(=O)N2CCN(C(=O)c3ccc4c(c3)OCO4)CC2)cc1	i	i	i	i	i	i
COC(=O)[C@]12C[C@H](CC(=O)NCCCN3CCCC3=O)C(=O)N(CCC3=CCCCC3)C1=C[C@H](C1CCCC1)O[C@@H]2C	i	i	i	nt	i	nt
COc1cc(/C=N/N=C2/C(=O)Nc3ccccc32)ccc1O	i	i	i	i	i	i
Cc1ccc2nc(-c3cccc(Br)c3)c(CC3CCCCC3)n2c1	21	i	i	i	i	i
Cc1ccc2nc(SCC(=O)Nc3ccc(C)c(Cl)c3)nc(=O)n2c1	i	i	i	i	i	i
CC(C)n1nnnc1-c1ccc(Cl)cc1	20.9	i	i	i	i	i
S=C(NCCc1ccccc1)N1CCCC1	27	i	i	i	i	i
COc1ccc(CCn2c(N)c(C(=O)NCc3ccco3)c3nc4ccccc4nc32)cc1	i	i	i	i	i	i
Clc1cccc(Cl)c1CN1CCN(c2ncccn2)CC1	i	i	i	i	i	i
O=C(CCC1CCCC1)NNC(=O)c1cc2ccccc2cc1O	i	i	i	i	i	i
CCOC(=O)C1CCN(C(=O)C(C)(C)NC(=O)Nc2ccc(OC)c(Cl)c2)CC1	i	i	i	nt	i	nt
Cc1c(C(=O)Nc2ccc(S(=O)(=O)NCC3CCCO3)cc2)cccc1[N+](=O)[O-] (centres undefined)	21	i	i	i	i	i
OC(CCN1CCCCC1)(c1ccccc1)C1CC2C=CC1C2 (centres undefined)	i	i	i	nt	i	nt
O=C1CCCC(O)=C1N=Nc1cccc(C(=O)O)c1	20.7	i	i	i	i	i
CC(C)(C)c1ccc(S(=O)(=O)NCC(=O)N2CCN(c3ncccn3)CC2)cc1	i	i	i	nt	i	nt
COC(=O)c1ccc2nc(-c3cccc(Cl)c3)c(Cc3ccccc3OC)n2c1	21	i	i	i	i	i
Cc1ccc(CN2CCC[C@]3(N[C@H](c4ccc(C)cc4)[C@@H]4C(=O)N(Cc5ccccc5)C(=O)[C@@H]43)C2=O)cc1	22	i	i	i	i	i
C#CCN1CC(N(C)CCOC(=O)CSc2ccccc2)CS1(=O)=O (centres undefined)	i	i	i	nt	i	nt
O=C(NCCNC(=O)c1ccccc1O)c1ccccc1O	i	i	i	i	i	i
CC(C)C[C@@H]1COc2cc(N3CCSCC3)ccc2S(=O)(=O)N1C	i	i	i	nt	i	nt
CC(C)N1CCCCC(NC(=O)Cc2ccccc2)C1=O (centres undefined)	i	i	i	nt	i	nt
COc1cccc(Nc2nc(C(N)C(C)C)cs2)n1 (centres undefined)	i	i	i	i	i	i
